Measured values from ChEMBL document CHEMBL1250442, “Inhibiting gene expression at transcription start sites in chromosomal DNA with antigene RNAs” (Nat Chem Biol, 2005).
Active and inactive are the calls of the source. No cut-off for these calls is given here.

Experiments:
T47D [1] = test: Effect of DNA methylation at (+149) CpG site near PR-B transcription start site (-13) in human T47D cells by sodium bisulfite sequencing analysis; format: functional, cell-based
How it was run: (§1)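 T47D cells grown in RPMI-1640 with 10% FBS, 0.5% NEAA, insulin and P/S at 37 °C, 5% CO2. They were plated at 80,000 cells/well 2 days before lipid transfection with 25 nM or 100 nM duplex, with medium changed at 24 h. Cells were harvested 5 days post-transfection. 100 ng bisulfite-treated DNA was PCR-amplified, and products were TA-cloned. 5–15 colonies per plate were sequenced.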

T47D [2] = test: Effect of DNA methylation at (+216) CpG site near PR-B transcription start site (-13) in human T47D cells by sodium bisulfite sequencing analysis; format: functional, cell-based; how it was run: as §1
T47D [3] = test: Effect of DNA methylation at (-46) CpG site near PR-B transcription start site (-13) in human T47D cells by sodium bisulfite sequencing analysis; format: functional, cell-based
How it was run: (§2)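 T47D cells (RPMI-1640, 10% FBS, NEAA, insulin; 37 °C, 5% CO2) transfected with agRNA duplexes via Oligofectamine, medium changed at 24 h. Genomic DNA bisulphite-treated, regions around AR and hPR-B start sites PCR-amplified (HotStarTaq, 100 ng treated DNA), gel-purified, TOPO TA cloned; 5–15 colonies per plate miniprepped and sequenced.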

T47D [4] = test: Inhibition of PR-B gene expression in human T47D cells at 25 nM by syber green assay; format: functional
How it was run: (§3)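 T47D cells plated at 80,000/well without antibiotics two days before Oligofectamine transfection with agRNA duplex (25 or 100 nM final); medium changed at 24 h, harvest day 5 unless stated otherwise. TRIzol total RNA; PR mRNA by real-time PCR with SYBR Green: 50 °C 2 min, 95 °C 10 min, 40 cycles 95 °C 15 s/60 °C 1 min.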

T47D [5] = test: Effect of DNA methylation at (+398) CpG site near PR-B transcription start site (-13) in human T47D cells by sodium bisulfite sequencing analysis; format: functional, cell-based; how it was run: as §1
T47D [6] = test: Effect of DNA methylation at (+125) CpG site near PR-B transcription start site (-13) in human T47D cells by sodium bisulfite sequencing analysis; format: functional, cell-based; how it was run: as §1
T47D [7] = test: Effect of DNA methylation at (-23) CpG site near PR-B transcription start site (-13) in human T47D cells by sodium bisulfite sequencing analysis; format: functional, cell-based; how it was run: as §2
T47D [8] = test: Effect of DNA methylation at (+295) CpG site near PR-B transcription start site (-13) in human T47D cells by sodium bisulfite sequencing analysis; format: functional, cell-based; how it was run: as §1
T47D [9] = test: Effect of DNA methylation at (+337) CpG site near PR-B transcription start site (-13) in human T47D cells by sodium bisulfite sequencing analysis; format: functional, cell-based; how it was run: as §1
T47D [10] = test: Inhibition of PR-A gene expression in human T47D cells at 25 nM by syber green assay in presence of 10 nM estradiol; format: functional, cell-based
T47D [11] = test: Inhibition of PR-B mRNA gene expression in human T47D cells at 100 nM by syber green assay; format: functional
How it was run: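 T47D cells in RPMI-1640 with 10% FBS, NEAA, insulin, 37 °C, 5% CO2. Plated two days before transfection without antibiotics. Oligofectamine-mediated duplex RNA transfection at 100 nM final, medium changed at 24 h, harvest five days post-transfection. Total RNA extracted with TRIzol. hPR mRNA quantified by SYBR Green qPCR: 50 °C 2 min, 95 °C 10 min, then 40 cycles of 95 °C 15 s / 60 °C 1 min.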

T47D [12] = test: Effect of DNA methylation at (+190) CpG site near PR-B transcription start site (-13) in human T47D cells by sodium bisulfite sequencing analysis; format: functional, cell-based; how it was run: as §1
T47D [13] = test: Inhibition of PR-A mRNA gene expression in human T47D cells at 100 nM by syber green assay; format: functional; how it was run: as §3
T47D [14] = test: Effect of DNA methylation at (+45) CpG site near PR-B transcription start site (-13) in human T47D cells by sodium bisulfite sequencing analysis; format: functional, cell-based; how it was run: as §2
T47D [15] = test: Effect of DNA methylation at (+20) CpG site near PR-B transcription start site (-13) in human T47D cells by sodium bisulfite sequencing analysis; format: functional, cell-based; how it was run: as §1
T47D [16] = test: Effect of DNA methylation at (-112) CpG site near PR-B transcription start site (-13) in human T47D cells by sodium bisulfite sequencing analysis; format: functional, cell-based; how it was run: as §2
T47D [17] = test: Effect of DNA methylation at (+362) CpG site near PR-B transcription start site (-13) in human T47D cells by sodium bisulfite sequencing analysis; format: functional, cell-based; how it was run: as §1
T47D [18] = test: Effect of DNA methylation at (+225) CpG site near PR-B transcription start site (-13) in human T47D cells by sodium bisulfite sequencing analysis; format: functional, cell-based; how it was run: as §1
T47D [19] = test: Effect of DNA methylation at (+107) CpG site near PR-B transcription start site (-13) in human T47D cells by sodium bisulfite sequencing analysis; format: functional, cell-based; how it was run: as §1
T47D [20] = test: Effect of DNA methylation at (+353) CpG site near PR-B transcription start site (-13) in human T47D cells by sodium bisulfite sequencing analysis; format: functional, cell-based; how it was run: as §1
T47D [21] = test: Effect of DNA methylation at (+173) CpG site near PR-B transcription start site (-13) in human T47D cells by sodium bisulfite sequencing analysis; format: functional, cell-based; how it was run: as §1
T47D [22] = test: Effect of DNA methylation at (+379) CpG site near PR-B transcription start site (-13) in human T47D cells by sodium bisulfite sequencing analysis; format: functional, cell-based; how it was run: as §1
T47D [23] = test: Effect of DNA methylation at (-75) CpG site near PR-B transcription start site (-13) in human T47D cells by sodium bisulfite sequencing analysis; format: functional, cell-based; how it was run: as §2
T47D [24] = test: Inhibition of PR-A gene expression in human T47D cells at 25 nM by syber green assay; format: functional; how it was run: as §3
T47D [25] = test: Effect of DNA methylation at (+267) CpG site near PR-B transcription start site (-13) in human T47D cells by sodium bisulfite sequencing analysis; format: functional, cell-based; how it was run: as §1
T47D [26] = test: Inhibition of PR-B gene expression in human T47D cells at 25 nM by syber green assay in presence of 10 nM estradiol; format: functional, cell-based
T47D [27] = test: Effect of DNA methylation at (+335) CpG site near PR-B transcription start site (-13) in human T47D cells by sodium bisulfite sequencing analysis; format: functional, cell-based; how it was run: as §1
T47D [28] = test: Effect of DNA methylation at (+166) CpG site near PR-B transcription start site (-13) in human T47D cells by sodium bisulfite sequencing analysis; format: functional, cell-based; how it was run: as §1
T47D [29] = test: Effect of DNA methylation at (+41) CpG site near PR-B transcription start site (-13) in human T47D cells by sodium bisulfite sequencing analysis; format: functional, cell-based; how it was run: as §1
T47D [30] = test: Effect of DNA methylation at (+162) CpG site near PR-B transcription start site (-13) in human T47D cells by sodium bisulfite sequencing analysis; format: functional, cell-based; how it was run: as §1
T47D [31] = test: Effect of DNA methylation at (+319) CpG site near PR-B transcription start site (-13) in human T47D cells by sodium bisulfite sequencing analysis; format: functional, cell-based; how it was run: as §1
T47D [32] = test: Effect of DNA methylation at (+356) CpG site near PR-B transcription start site (-13) in human T47D cells by sodium bisulfite sequencing analysis; format: functional, cell-based; how it was run: as §1
T47D [33] = test: Effect of DNA methylation at (+112) CpG site near PR-B transcription start site (-13) in human T47D cells by sodium bisulfite sequencing analysis; format: functional, cell-based; how it was run: as §1

Cc1cn(CC(=O)N(CCNC(=O)CN(CCNC(=O)CN(CCNC(=O)CN(CCNC(=O)CN(CCNC(=O)CN(CCNC(=O)CN(CCNC(=O)CN(CCNC(=O)CN(CCNC(=O)CN(CCNC(=O)CN(CCNC(=O)CN(CCNC(=O)CN(CCNC(=O)CN(CCNC(=O)CN(CCNC(=O)CN(CCNC(=O)CN(CCNC(=O)CN(CCNC(=O)CN(CCNC(=O)CN(CCNC(=O)CN)C(=O)Cn2cnc3c(N)ncnc32)C(=O)Cn2cnc3c(N)ncnc32)C(=O)Cn2cnc3c(=O)[nH]c(N)nc32)C(=O)Cn2ccc(N)nc2=O)C(=O)Cn2ccc(=O)[nH]c2=O)C(=O)Cn2cnc3c(=O)[nH]c(N)nc32)C(=O)Cn2ccc(=O)[nH]c2=O)C(=O)Cn2ccc(N)nc2=O)C(=O)Cn2ccc(=O)[nH]c2=O)C(=O)Cn2cnc3c(=O)[nH]c(N)nc32)C(=O)Cn2cnc3c(=O)[nH]c(N)nc32)C(=O)Cn2ccc(N)nc2=O)C(=O)Cn2ccc(N)nc2=O)C(=O)Cn2cnc3c(N)ncnc32)C(=O)Cn2cnc3c(=O)[nH]c(N)nc32)C(=O)Cn2ccc(=O)[nH]c2=O)C(=O)Cn2ccc(N)nc2=O)C(=O)Cn2ccc(N)nc2=O)C(=O)Cn2cnc3c(N)ncnc32)CC(=O)NCCN(CC(=O)NCC(=O)O)C(=O)Cn2cc(C)c(=O)[nH]c2=O)c(=O)[nH]c1=O
Activity (T47D [1]): inactive | Activity (T47D [2]): inactive | Activity (T47D [3]): inactive | inhibition at 0.025 µM (T47D [4]): 80% | Activity (T47D [5]): inactive | Activity (T47D [6]): inactive | Activity (T47D [7]): inactive | Activity (T47D [8]): inactive | Activity (T47D [9]): inactive | inhibition (T47D [10]): Active | inhibition at 0.1 µM (T47D [11]): 100% | Activity (T47D [12]): inactive | inhibition at 0.1 µM (T47D [13]): 100% | Activity (T47D [14]): inactive | Activity (T47D [15]): inactive | Activity (T47D [16]): inactive | Activity (T47D [17]): inactive | Activity (T47D [18]): inactive | Activity (T47D [19]): inactive | Activity (T47D [20]): inactive | Activity (T47D [21]): inactive | Activity (T47D [22]): inactive | Activity (T47D [23]): inactive | inhibition at 0.025 µM (T47D [24]): 72% | Activity (T47D [25]): inactive | inhibition (T47D [26]): Active | Activity (T47D [27]): inactive | Activity (T47D [28]): inactive | Activity (T47D [29]): inactive | Activity (T47D [30]): inactive | Activity (T47D [31]): inactive | Activity (T47D [32]): inactive | Activity (T47D [33]): inactive
